Screening data as filed in PubChem.
MrgX1 ag: agonists of human MrgX1 receptor | actives 0.44% (n = 310,000) | Q96LB2 | B-score at 10 µM | MrgX1-HEK293 cells, Fluo-4 calcium fluorescence, agonist mode; hits give high values | AID 588627;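 active means calcium response B-score plate-corrected fluorescence ratio at least 3 library SD, with starting fluorescence B-score inside 5 SD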
Target sequence (Q96LB2 whole entry, looked up): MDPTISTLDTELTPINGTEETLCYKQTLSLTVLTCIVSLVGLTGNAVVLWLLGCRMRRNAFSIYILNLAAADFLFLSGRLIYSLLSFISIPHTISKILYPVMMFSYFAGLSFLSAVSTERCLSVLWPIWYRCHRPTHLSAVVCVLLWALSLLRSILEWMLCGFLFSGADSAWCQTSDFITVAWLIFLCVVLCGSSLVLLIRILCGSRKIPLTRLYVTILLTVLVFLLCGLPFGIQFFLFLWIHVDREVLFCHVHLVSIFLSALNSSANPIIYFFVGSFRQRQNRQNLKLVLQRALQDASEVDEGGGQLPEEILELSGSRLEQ
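times = overnight plating, then 30 min 37 °C plus 30 min room-temperature dye loading | assay system = stable human MrgX1 HEK293 cell line | input = fifteen thousand cells per well | signal = kinetic calcium dye fluorescence, Fluo-4 NW | dosing = compound delivered in addition one of three | read-out = B-scored fluorescence response ratio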
RGS4 pot: potentiators or activators of RGS4; HEK293 M3R/inducible RGS4, carbachol calcium flux Fluo4; hits give low values; B-score at 10 µM; actives 0.92% (n = 310,000); AID 463111;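 active means B-score of the integrated calcium signal more than 4 SD below the library mean, with starting fluorescence not abnormally high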;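 further: negative B-score means reduced calcium response which marks RGS4 activation or potentiation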
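Material: Inducible-RGS4 HEK293 cells carrying M3 receptor; also added: carbachol at ECmax as muscarinic agonist stimulus; incubation: compound preincubation 20 min at room temperature before agonist; signal: Fluo4-AM (2 µM) calcium-flux fluorescence, kinetic read; measure: integrated calcium ratio converted to B score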
MrgX1 PAM: human MrgX1 positive allosteric modulation, primary screen; MrgX1-HEK293, Fluo-4 calcium flux, FDSS; hits give high values; Q96LB2; B-score at 10 µM; actives 0.63% (n = 310,000);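 active means plate-corrected calcium response at least 3 library SD above typical, normal starting fluorescence, not activating the receptor alone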;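 further: compound read alongside a low EC10 to EC30 dose of BAM8-22 agonist; peak minus trough fluorescence over baseline measured at the second addition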
RGS4 block: inhibitors of human RGS4; P49798; actives 0.45% (n = 310,000); HEK293 M3R/RGS4 inducible, Fluo-4 calcium flux; hits give high values; triggered by carbachol at its EC20; B-score at 10 µM;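 active means B-score, a plate-corrected calcium signal, over three deviations above library mean, with baseline fluorescence within five deviations of library mean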;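 further: RGS4 expression induced by doxycycline in cells with stable M3 receptor; B-score is computed from the integrated fluorescence ratio over baseline after carbachol; higher B-score means a larger calcium signal and so more RGS4 inhibition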
Target sequence (P49798 whole entry, looked up): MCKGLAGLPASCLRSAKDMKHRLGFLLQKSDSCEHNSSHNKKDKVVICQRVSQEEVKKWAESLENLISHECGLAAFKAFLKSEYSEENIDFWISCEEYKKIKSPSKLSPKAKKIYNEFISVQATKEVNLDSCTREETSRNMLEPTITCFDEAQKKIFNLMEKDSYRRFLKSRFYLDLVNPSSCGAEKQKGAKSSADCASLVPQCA
MrgX1 antagonist: antagonists of human MrgX1 receptor | B-score at 10 µM | AID 588676 | Q96LB2 | actives 1.3% (n = 310,000) | MRGX1-HEK293 calcium flux, Fluo-4, BAM8-22 antagonism; hits give low values;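 active means calcium-response B-score plate-corrected more than 3 library SD below zero, starting fluorescence within 5 deviations, no agonist response on first addition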;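 further: peak minus trough fluorescence over baseline after final BAM8-22 challenge near maximal dose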
RGS4 block valid: RGS4 inhibitor validation | actives 65% (n = 1,700) | shares compounds with RGS4 block | HEK293 M3R/RGS4, carbachol calcium Fluo-4 fluorescence; carbachol added at its EC20; 0 = buffer wells, 100 = carbachol control | calcium response, % at 10 µM;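 active means duplicate-averaged calcium response above the buffer-only control mean plus 5 SD of those controls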;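 further: integrated fluorescence ratio F max minus min over baseline F0; higher response in RGS4-induced cells means RGS4 inhibition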
RGS4 uninduced: non-induced cell nonspecific activity of RGS4 inhibitors. actives 20% (n = 1,900). activity (percent), % at 10 µM. HEK293 M3R non-induced, carbachol calcium Fluo-4; submaximal (EC20) carbachol stimulus; buffer wells 0%, carbachol control wells 100%. shares compounds with RGS4 block; call rule not given here;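 further: RGS4 induction absent so cells express M3R without RGS4; higher means more calcium signal and flags a non-specific hit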
RGS4 inh ctr2: second RGS4 inhibitor counter-screen in uninduced cells lacking carbachol; shares compounds with RGS4 block; HEK293 M3R/RGS4 non-induced, Fluo-4 calcium, no carbachol; normalised: buffer wells 0%, carbachol wells 100%; calcium response (agonist-mode artifact), % at 10 µM; actives 22% (n = 1,900); AID 493001;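 active means duplicate-averaged calcium rise in uninduced cells above buffer wells' mean plus 5 SD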
* = called active by the depositor; i = inactive; x = no result shown. An excerpt weighted towards active compounds, which were near 3.5% of everything screened.

SMILES	MrgX1 ag	RGS4 pot	MrgX1 PAM	RGS4 block	MrgX1 antagonist	RGS4 block valid	RGS4 uninduced	RGS4 inh ctr2
Nn1c(Cc2cccc3ccccc23)nnc1SCCOc1ccc(F)cc1	i	i	i	6.5*	i	i	i	i
COc1ccc(-c2csc(Nc3ccc(S(=O)(=O)Nc4cc(C)on4)cc3)n2)cc1	i	i	i	15*	i	30%*	36%*	i
Cc1ccc(/C=C/C(=O)c2ccccc(=O)c2O)cc1C	i	i	i	11*	i	48%*	i	72%*
Nc1nc(-c2ccccc2)cs1	i	i	i	i	i	x	x	x
O=C(O)c1ccc(/C=C/C(=O)c2ccc3c(c2)OCCCO3)cc1	i	i	i	14*	i	47%*	i	i
C[C@H](NC(=O)c1nc[nH]c1C(=O)N[C@@H](CCCCNC(=O)OC(C)(C)C)C(=O)OC(C)(C)C)C(=O)OCc1ccccc1	i	i	i	i	i	x	x	x
CC(C)N1C[C@@]23C=C[C@@H](O2)C(C(=O)OCc2ccccc2)[C@H]3C1=O (stereo not given in full)	i	i	i	i	i	x	x	x
O=C(CCN1CCOCC1)c1ccccc1	i	i	i	i	i	i	36%*	23%*
CCc1noc(C)c1C(=O)NNC(=O)c1ccccc1F	i	i	i	i	i	x	x	x
COc1cccc(CN2CCNC(=O)C2CC(=O)N(C)CCc2ccccn2)c1OC (stereo not given)	i	i	i	i	i	x	x	x
C/C(=N\NC(=O)c1nc2ccccn2c1C)c1cc2ccccc2o1	i	i	i	i	i	x	x	x
CCN(CC(=O)NC(C)C)Cc1nc2c(Br)cc(Br)cc2c(=O)[nH]1	i	i	i	5*	i	25%*	i	12%*
O=C(CC12CC3CC(CC(C3)C1)C2)NC1CC1	i	i	i	i	i	x	x	x
C=C1C(=O)O[C@@H]2C[C@@H](C)[C@@H]3C=CC(=O)[C@@]3(C)[C@@H](OC(C)=O)[C@H]12	33*	i	i	7.6*	i	22%*	i	11%*
Cc1ccc(N2C(=O)Cc3ccccc3C2=O)cc1	i	i	i	i	i	i	i	i
CCN1C(=O)[C@H]2[C@@H](c3ccc(-c4cccc(Cl)c4)cc3)N[C@@](Cc3ccccc3)(C(=O)OC)[C@H]2C1=O	i	i	i	i	i	x	x	x
Cc1ccc(S(=O)(=O)CCc2nc3ccccc3[nH]2)cc1	i	i	i	i	i	x	x	x
Nn1cnc2c(c1=O)C1(CCCCC1)Cc1ccccc1-2	i	i	i	i	i	x	x	x
CC1CN(C(=O)c2cc(-c3ccc(Cl)s3)nc3ccccc23)CC(C)O1 (stereo not given)	i	i	i	i	i	x	x	x
COc1cc(/C=C2\C(=O)ON=C2c2ccccc2)cc(OC)c1OC	i	i	i	i	i	x	x	x
O=C1Nc2ccc(S(=O)(=O)N3CCCC3)c3cccc1c23	i	i	i	i	i	x	x	x
CCOc1ccc(S(=O)(=O)N2CCN(C(=O)CCC(=O)N3CCOCC3)CC2)cc1	i	i	i	i	i	x	x	x
Cc1ccc(-c2cc(C(=O)N/N=C/c3c[nH]c4ccccc34)[nH]n2)cc1	x	i	x	i	x	i	i	i
Cc1cccc(C#Cc2ccccc2)n1	i	x	i	x	i	x	x	x
CC(C)(C)c1ccc(Cn2nnc3c(=O)[nH]c(C4CCN(C(=O)Cc5cccs5)CC4)nc32)cc1	i	i	i	5.4*	i	27%*	i	i
SMILES	MrgX1 ag	RGS4 pot	MrgX1 PAM	RGS4 block	MrgX1 antagonist	RGS4 block valid	RGS4 uninduced	RGS4 inh ctr2
Cc1cc(Cl)n2c(nc3ccccc32)c1C#N	x	i	x	11*	x	31%*	i	10%*
CC(C)(C)NC(=O)NC(=O)CSc1nncs1	i	i	i	i	i	x	x	x
O=C(c1nc2ccc(Cl)cn2c1CNCCc1cnccn1)N1CCCCCCC1	i	i	i	i	i	x	x	x
CCC(Sc1nc(N)c(NC(=O)c2ccco2)c(=O)[nH]1)C(=O)O (stereo not given)	i	i	i	i	i	x	x	x
CC1CCCC(C)N1C(=O)CSc1ncccn1 (stereo not given)	i	i	i	i	i	x	x	x
COC(=O)c1ccc(NC(=S)Nc2ccc3ccccc3c2)cc1	i	i	i	7.8*	i	i	i	i
Cc1cc(C)c(S(=O)(=O)N2CCCC(C(=O)N3CCOCC3)C2)c(C)c1 (stereo not given)	i	i	i	i	i	x	x	x
CCOCCCNC(=O)CN1C(=O)COc2ccc(S(=O)(=O)N3CCOCC3)cc21	i	i	i	27*	i	6.5%*	i	i
COc1ccc(Cl)cc1NC(=O)c1cc(-c2ccccc2O)n[nH]1	i	i	i	5.5*	i	5.0%*	i	i
Cc1nnc(SCC(=O)NC(C)(C)C)n1NCc1cccc(Br)c1	i	i	i	i	i	x	x	x
N#Cc1c(N)nc(SCc2ccccn2)c(C#N)c1-c1cccs1	i	i	i	4.7*	i	9.0%*	42%*	i
Cc1ccc(-n2ncc3c(N4CCCC4)ncnc32)c(C)c1	i	i	i	i	i	x	x	x
CCN(CC)CCSc1nc(O)c(-c2ccccc2)c(=O)n1-c1ccccc1	i	i	i	i	i	x	x	x
COc1ccc(Cl)cc1S(=O)(=O)N1CCCC(C(=O)N2CCOCC2)C1 (stereo not given)	i	i	i	i	i	i	i	i
Cc1ccc(N(CC(=O)NCc2ccco2)C(=O)CNS(=O)(=O)c2ccc(F)cc2)c(C)c1	i	i	i	i	i	x	x	x
O=C(O)c1ccc2c(=O)n3c(nc2c1)/C(=C/c1ccc(Cl)cc1Cl)CC3	i	i	i	19*	i	24%*	i	i
CC(=O)O[C@H]1C[C@@]2(O)[C@@H](OC(=O)c3ccccc3)C3[C@@](C)([C@@H](O)C[C@H]4OC[C@@]34OC(C)=O)[C@@H](O)[C@H](OC(C)=O)C(=C1C)C2(C)C (stereo not given in full)	i	i	i	i	i	x	x	x
CC1CC(CC(C)C(=O)Nc2nncs2)C(=O)O1 (stereo not given)	i	i	i	i	i	x	x	x
